Activity data for 2 compounds are collected here from ChEMBL document CHEMBL1687712, “Antiviral effects of lamivudine, emtricitabine, adefovir dipivoxil, and tenofovir disoproxil fumarate administered orally alone and in combination to woodchucks with chronic woodchuck hepatitis virus infection” (Antimicrob Agents Chemother, 2008).

For series [1], the system named is Woodchuck hepatitis virus. Briefly: Antiviral activity against Woodchuck hepatitis virus infected in woodchuck assessed as reduction of viral antigen level in serum at 15 mg/kg, po qd for 48 weeks (reference value: 3.8 +/- 1.3 log10 ng/ml). It is filed as functional.
In series [2] the test system is Woodchuck hepatitis virus. Briefly: Antiviral activity against Woodchuck hepatitis virus infected in woodchuck assessed as absent of lesion in portal hepatitis at 15 mg/kg, po qd for 48 weeks. The series is classed as functional, organism-based. Further details: dose 15 mg/kg. The method in brief: (§1)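 Adult chronic WHV-carrier woodchucks (neonatally inoculated), 5 per group, given drug once daily by dose syringe in semisynthetic liquid diet, for 48 weeks; placebo got diet alone. Ultrasound-guided needle liver biopsies under ketamine/xylazine anesthesia at pretreatment, weeks 12, 36, 48 and 12 weeks post-withdrawal. Biopsies were formalin-fixed, paraffin-embedded and H&E stained. Portal and lobular hepatitis were graded 0 (absent) to 4 (most severe).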

For series [3], the system named is Woodchuck hepatitis virus. In words: Antiviral activity against Woodchuck hepatitis virus infected in woodchuck assessed as reduction of viral DNA replicative intermediate level per ug of total cell DNA at 15 mg/kg, po qd measured on 36th week on 48 weeks study (reference value: 1132 +/- 738 pg). It is filed as functional. The method in brief:
(§2)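 Chronic WHV-carrier woodchucks, 5 per group, 15 mg/kg/day oral once daily for 48 weeks in liquid diet. Needle liver biopsies were snap-frozen in liquid nitrogen and stored at −70°C. Hepatic WHV DNA replicative intermediates were quantified by Southern blot (pg/μg total cell DNA) and WHV RNA by Northern blot; group means ± SD were compared with pretreatment and placebo.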

Series [4] relates to Woodchuck hepatitis virus. In words: Antiviral activity against Woodchuck hepatitis virus infected in woodchuck assessed as reduction of viral antigen positive hepatocytes at 15 mg/kg, po qd for 48 weeks measured on 60th week (reference value: 26 %). Further details: scale not given: the % may be the effect or the level left. It is filed as functional, Hepatocyte. The procedure, abridged:
(§3)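 Chronic WHV-carrier woodchucks, 5 per group, 15 mg/kg/day oral once daily for 48 weeks in liquid diet. Liver biopsies were taken at pretreatment, weeks 12, 36, 48 and week 60. Percentage of hepatocytes positive for WHcAg was given as group mean ± SD and compared with pretreatment and placebo.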

In series [5] the test system is Marmota monax. In words: Toxicity in Woodchuck hepatitis virus infected woodchuck assessed as increase of liver alanine aminotransferase activity at 15 mg/kg, po qd for 48 weeks. It is filed as organism-based. Also noted: dose 15 mg/kg, route oral. The following applies: in vivo, 8064 h. The method in brief: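 Woodchucks chronically infected with WHV, 5 per group, received oral drug once daily in liquid diet for 48 weeks; placebo got diet only. Serum chemistry (GGT, ALP, ALT, AST, SDH, among others) was run 2 weeks pretreatment, at week 0, every other week to week 12, then monthly to week 48. Sampling continued at 2, 4, 6, 8 and 12 weeks post-treatment.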

Series [6] has as its system Woodchuck hepatitis virus. Briefly: Antiviral activity against Woodchuck hepatitis virus infected in woodchuck assessed as absent of lesion in lobular hepatitis at 15 mg/kg, po qd for 48 weeks measured on 60th week. It is filed as functional, organism-based. Further details: dose 15 mg/kg. The method in brief: as §1
Series [7] has as its system Woodchuck hepatitis virus. In words: Antiviral activity against Woodchuck hepatitis virus infected in woodchuck assessed as frequency of hepatocytes expressing viral antigen at 15 mg/kg, po qd measured on 36th week on 48 weeks study. The series is classed as functional, Hepatocyte. The method in brief:
(§4)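 Chronic WHV-carrier woodchucks, 5 per group, given 15 mg/kg/day orally once daily for 48 weeks in liquid diet; placebo is diet alone. Liver biopsies at pretreatment, weeks 12, 36, 48 and 12 weeks after withdrawal. Cytoplasmic WHsAg staining scored 0–4: 1 ≤1%, 2 ≤2%, 3 ≤5%, 4 ≥10% of hepatocytes.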

In series [8] the test system is Woodchuck hepatitis virus. Briefly: Antiviral activity against Woodchuck hepatitis virus infected in woodchuck assessed as reduction of viral DNA replicative intermediate level per ug of total cell DNA at 15 mg/kg, po qd measured on 12th week on 48 weeks study (reference value: 1495 +/- 890 pg). It is filed as functional. The method in brief: as §2
For series [9], the system named is Woodchuck hepatitis virus. In words: Antiviral activity against Woodchuck hepatitis virus infected in woodchuck assessed as absent of lobular in portal hepatitis at 15 mg/kg, po qd for 48 weeks. Also noted: dose 15 mg/kg. It is filed as functional, organism-based. The method in brief: as §1
For series [10], the system named is Woodchuck hepatitis virus. Briefly: Antiviral activity against Woodchuck hepatitis virus infected in woodchuck assessed as frequency of hepatocytes expressing viral antigen at 15 mg/kg, po qd measured on 12th week on 48 weeks study. It is filed as functional, Hepatocyte. The method in brief:
as §4

Series [11] deals with Woodchuck hepatitis virus. Briefly: Antiviral activity against Woodchuck hepatitis virus infected in woodchuck assessed as reduction of viral RNA level per ug of total cell DNA at 15 mg/kg, po qd for 48 weeks (reference value: 34 +/- 20 pg). The series is classed as functional. The method in brief: as §2
Series [12] relates to Woodchuck hepatitis virus. In words: Antiviral activity against Woodchuck hepatitis virus infected in woodchuck assessed as reduction of viral RNA level per ug of total cell DNA at 15 mg/kg, po qd for 48 weeks measured on 60th week (reference value: 27 pg). The series is classed as functional. The method in brief:
as §2

The subject of series [13] is Woodchuck hepatitis virus. In words: Antiviral activity against Woodchuck hepatitis virus infected in woodchuck assessed as absent of lesion in portal hepatitis at 15 mg/kg, po qd for 48 weeks measured on 60th week. The series is classed as functional, organism-based. Also noted: dose 15 mg/kg. The method in brief:
(§5)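 Chronic WHV-carrier adult woodchucks (inoculated at 3 days of age), 5 per group, dosed orally once daily for 48 weeks by dose syringe, drug in saline suspended in semisynthetic liquid diet; placebo is diet alone. Ultrasound-guided needle liver biopsies under ketamine/xylazine, formalin-fixed, H&E stained; portal and lobular hepatitis graded 0 (absent) to 4 (most severe).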

Series [14] relates to Woodchuck hepatitis virus. In words: Antiviral activity against Woodchuck hepatitis virus infected in woodchuck assessed as reduction of viral antigen positive hepatocytes at 15 mg/kg, po qd for 48 weeks study (reference value: 35 +/- 27 %). The series is classed as functional, Hepatocyte. Also noted: scale not given: the % may be the effect or the level left. The procedure, abridged:
as §3

Series [15] concerns Woodchuck hepatitis virus. In words: Antiviral activity against Woodchuck hepatitis virus infected in woodchuck assessed as absent of lesion in portal hepatitis at 15 mg/kg, po qd measured on 36th week on 48 weeks study. It is filed as functional, organism-based. Also noted: dose 15 mg/kg. The method in brief: as §5

SMILES strings stand for the structures. Calls of active or inactive are those of the source. The calls are words filed in the database; no cut-off is given here.

As to `CC(C)(C)C(=O)OCOP(=O)(COCCn1cnc2c(N)ncnc21)OCOC(=O)C(C)(C)C` [ADEFOVIR DIPIVOXIL], the Activity in [1] is reported as 4.1 log10ng/ml; in series [3] it was 324 pg; in [4], 48%; in series [5], “Toxic”; in [7], 5%; in series [8] it was 330 pg. Moreover, the Activity amounted to 1% in series [10], 24 pg in series [11], 46 pg in series [12] and 13% in series [14]. In addition, the outcome in series [2], in series [6], in series [9] and in [13] was Active.
`CC(C)OC(=O)OCOP(=O)(CO[C@H](C)Cn1cnc2c(N)ncnc21)OCOC(=O)OC(C)C.O=C(O)/C=C/C(=O)O` [TENOFOVIR DISOPROXIL FUMARATE]: the result in series [15], in series [2] and in series [13] was Active. Also, the Activity in series [1] is reported as 3.6 log10ng/ml; in series [3], 443 pg; in series [4], 39%; in series [5] it was “Toxic”; in [7], 1%; in [8], 870 pg. Besides, the Activity in series [10] was determined as 0%; in series [11] it was 31 pg; in series [12], 34 pg; in series [14], 26%.
